# Results reported in ChEMBL document CHEMBL4028864 (J Med Chem, 2017).
# Key:
# [1] = molecular target: Histone deacetylase 8 (Homo sapiens, UniProt Q9BY41); experiment: Inhibition of C-terminal His tagged human recombinant HDAC8 (1 to 377 residues) expressed in Baculovirus infected insect cells in presence of ATP
# Outline: (§1)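 HDAC enzyme inhibition was run by a contract laboratory.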
# [2] = molecular target: Histone deacetylase 9 (Homo sapiens, UniProt Q9UKV0); experiment: Inhibition of HDAC9 (unknown origin) in presence of ATP; outline: as §1
# [3] = molecular target: Histone deacetylase 1 (Homo sapiens, UniProt Q13547); experiment: Inhibition of C-terminal FLAG His tagged full length human recombinant HDAC1 (1 to 482 residues) expressed in baculovirus infected sf21 cells using RHKKAc as substrate in presence of ATP
# [4] = molecular target: T1, Protein deacetylase HDAC6 (Homo sapiens, UniProt Q9UBN7); experiment: Inhibition of N-terminal GST tagged human HDAC6 (1 to 1215 residues) expressed in baculovirus infected insect cells using RHKKAc as substrate in presence of ATP
# T1 sequence (Q9UBN7 whole entry): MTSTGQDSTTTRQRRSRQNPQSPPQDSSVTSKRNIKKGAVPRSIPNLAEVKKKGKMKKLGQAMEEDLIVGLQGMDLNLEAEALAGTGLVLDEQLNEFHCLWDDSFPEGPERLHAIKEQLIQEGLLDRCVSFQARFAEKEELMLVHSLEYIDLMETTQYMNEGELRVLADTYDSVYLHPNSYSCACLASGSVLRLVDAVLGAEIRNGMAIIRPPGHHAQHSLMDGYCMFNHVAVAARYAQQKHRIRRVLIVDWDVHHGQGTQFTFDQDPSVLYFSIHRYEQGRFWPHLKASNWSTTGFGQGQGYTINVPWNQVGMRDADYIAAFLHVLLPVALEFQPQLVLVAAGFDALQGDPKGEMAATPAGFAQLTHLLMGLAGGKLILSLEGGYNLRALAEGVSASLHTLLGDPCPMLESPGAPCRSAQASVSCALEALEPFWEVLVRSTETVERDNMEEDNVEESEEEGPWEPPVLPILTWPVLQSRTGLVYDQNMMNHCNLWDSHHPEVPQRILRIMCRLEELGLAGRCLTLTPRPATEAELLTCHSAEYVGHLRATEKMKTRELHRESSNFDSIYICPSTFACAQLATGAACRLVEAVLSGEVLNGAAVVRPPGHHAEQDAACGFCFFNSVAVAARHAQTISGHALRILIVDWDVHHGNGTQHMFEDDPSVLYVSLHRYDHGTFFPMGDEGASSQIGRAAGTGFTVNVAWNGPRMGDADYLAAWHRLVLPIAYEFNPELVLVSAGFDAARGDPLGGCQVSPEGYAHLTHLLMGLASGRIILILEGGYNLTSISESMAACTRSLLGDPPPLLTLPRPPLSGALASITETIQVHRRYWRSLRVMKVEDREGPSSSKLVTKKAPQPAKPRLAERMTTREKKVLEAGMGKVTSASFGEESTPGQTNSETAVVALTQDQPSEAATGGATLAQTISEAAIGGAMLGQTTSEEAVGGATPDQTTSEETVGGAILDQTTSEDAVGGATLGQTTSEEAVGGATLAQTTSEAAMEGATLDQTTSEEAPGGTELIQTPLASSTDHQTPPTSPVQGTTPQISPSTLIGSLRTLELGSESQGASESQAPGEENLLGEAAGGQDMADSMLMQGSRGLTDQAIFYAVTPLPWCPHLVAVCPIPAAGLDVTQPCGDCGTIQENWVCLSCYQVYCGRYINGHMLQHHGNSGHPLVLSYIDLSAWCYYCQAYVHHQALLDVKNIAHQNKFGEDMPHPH
# [5] = molecular target: T2, Tyrosine-protein kinase JAK2 (Homo sapiens, UniProt O60674); experiment: Inhibition of human JAK2 using poly[Glu:Tyr] as substrate in presence of [gamma-33P]-ATP
# [6] = molecular target: Tyrosine-protein kinase JAK1 (Homo sapiens, UniProt P23458); experiment: Inhibition of human JAK1 using poly[Glu:Tyr] as substrate in presence of [gamma-33P]-ATP
# Outline: (§2)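 Kinase inhibition was tested by radiometric "Hotspot" profiling at a contract laboratory with 10 μM ATP.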
# [7] = molecular target: T3, Tyrosine-protein kinase JAK3 (Homo sapiens, UniProt P52333); experiment: Inhibition of human JAK3 using GEEEEYFELVKKKK as substrate in presence of [gamma-33P]-ATP; outline: as §2
# T3 sequence (P52333 whole entry): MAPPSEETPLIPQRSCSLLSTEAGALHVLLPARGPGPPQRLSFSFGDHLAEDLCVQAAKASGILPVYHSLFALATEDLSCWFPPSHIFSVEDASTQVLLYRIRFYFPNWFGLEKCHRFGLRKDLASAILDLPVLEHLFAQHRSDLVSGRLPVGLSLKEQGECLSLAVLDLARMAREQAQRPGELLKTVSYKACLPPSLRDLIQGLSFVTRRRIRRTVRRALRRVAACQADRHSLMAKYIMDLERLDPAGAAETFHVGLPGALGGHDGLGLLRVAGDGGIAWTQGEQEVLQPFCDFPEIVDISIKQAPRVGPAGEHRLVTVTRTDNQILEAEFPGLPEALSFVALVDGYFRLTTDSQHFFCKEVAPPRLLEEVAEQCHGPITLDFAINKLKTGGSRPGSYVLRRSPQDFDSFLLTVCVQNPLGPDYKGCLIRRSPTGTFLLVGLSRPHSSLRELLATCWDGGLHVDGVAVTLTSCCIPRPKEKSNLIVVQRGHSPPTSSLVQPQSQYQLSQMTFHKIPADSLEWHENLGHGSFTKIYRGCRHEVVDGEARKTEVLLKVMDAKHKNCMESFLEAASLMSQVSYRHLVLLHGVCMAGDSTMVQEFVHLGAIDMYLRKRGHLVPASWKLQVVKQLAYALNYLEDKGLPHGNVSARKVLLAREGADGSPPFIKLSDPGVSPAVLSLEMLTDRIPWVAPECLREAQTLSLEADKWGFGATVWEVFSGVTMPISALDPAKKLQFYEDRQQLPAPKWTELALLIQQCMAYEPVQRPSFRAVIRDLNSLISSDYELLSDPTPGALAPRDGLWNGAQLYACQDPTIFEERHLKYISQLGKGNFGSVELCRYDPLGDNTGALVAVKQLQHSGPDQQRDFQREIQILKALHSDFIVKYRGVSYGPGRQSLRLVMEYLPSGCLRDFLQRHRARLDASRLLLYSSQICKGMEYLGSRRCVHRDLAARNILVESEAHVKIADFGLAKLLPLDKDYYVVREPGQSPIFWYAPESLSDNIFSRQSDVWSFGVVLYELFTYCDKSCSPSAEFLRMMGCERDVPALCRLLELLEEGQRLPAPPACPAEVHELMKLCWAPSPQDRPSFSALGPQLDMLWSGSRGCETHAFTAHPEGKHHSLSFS
# [8] = molecular target: Non-receptor tyrosine-protein kinase TYK2 (Homo sapiens, UniProt P29597); experiment: Inhibition of human TYK2 using KKSRGDYMTMQIG as substrate in presence of [gamma-33P]-ATP; outline: as §2
# [9] = molecular target: Histone deacetylase 2 (Homo sapiens, UniProt Q92769); experiment: Inhibition of C-terminal GST tagged human recombinant HDAC2 (1 to 488 residues) expressed in Baculovirus infected insect cells in presence of ATP; outline: as §1
# [10] = molecular target: Histone deacetylase 3/Nuclear receptor corepressor 2 (HDAC3/NCoR2) (Homo sapiens, UniProt O15379); experiment: Inhibition of human recombinant HDAC3 (1 to 428 residues)/N-terminal GST-tagged NCOR2 (395 to 489 residues) expressed in Baculovirus infected insect cells in presence of ATP; outline: as §1
# [11] = molecular target: Histone deacetylase 4 (Homo sapiens) (UniProt P56524); experiment: Inhibition of N-terminal GST tagged/C-terminal His tagged human recombinant HDAC4 (627 to 1084 residues) expressed in Baculovirus infected insect cells in presence of ATP; settings: concentration not given here; outline: as §1
# [12] = molecular target: Histone deacetylase 5 (Homo sapiens, UniProt Q9UQL6); experiment: Inhibition of C-terminal His tagged human recombinant HDAC5 (657 to 1123 residues) expressed in Baculovirus infected insect cells in presence of ATP; outline: as §1
# [13] = molecular target: Polyamine deacetylase HDAC10 (Homo sapiens, UniProt Q969S8); experiment: Inhibition of human HDAC10 using fluorogenic peptide from p53 residues 379 to 382 as substrate in presence of ATP; outline: as §1
# [14] = molecular target: Histone deacetylase 11 (Homo sapiens) (UniProt Q96DB2); experiment: Inhibition of C-terminal His tagged human recombinant HDAC11 (1 to 347 residues) expressed in Baculovirus infected insect cells at 10 uM in presence of ATP relative to control; outline: as §1
# [15] = molecular target: Histone deacetylase 7 (Homo sapiens) (UniProt Q8WUI4); experiment: Inhibition of N-terminal GST tagged human recombinant HDAC7 (518 to 991 residues) expressed in Baculovirus infected insect cells at 10 uM in presence of ATP relative to control; outline: as §1
# [16] = molecular target: T2, Tyrosine-protein kinase JAK2; experiment: Binding affinity to N-terminal His tagged human recombinant JAK2 (1014 to 1132 residues) expressed in Escherichia coli after 60 to 90 mins by LC/MS analysis; settings: read-out: Kd(app)
# [17] = tested on: MDA-MB-231; experiment: cells; format: functional, cell-based; settings: Homo sapiens, MDA-MB-231, 72 h
# [18] = tested on: MCF7; experiment: cells; format: functional, cell-based; settings: Homo sapiens, MCF7, 72 h
# [19] = tested on: HCT-116; experiment: Antiproliferative activity against human HCT116 cells after 72 hrs by MTT assay; format: functional, cell-based; settings: HCT-116, 72 h
# [20] = tested on: PC-3; experiment: cells; format: functional, cell-based; settings: Homo sapiens, PC-3, 72 h
# [21] = tested on: HL-60; experiment: Antiproliferative activity against human HL60 cells; format: functional, cell-based
# [22] = tested on: HEL 92.1.7; experiment: cells; format: functional, cell-based; settings: Homo sapiens, HEL 92.1.7, 36 h
# [23] = tested on: Jurkat; experiment: cells; format: functional, cell-based; settings: Homo sapiens
# [24] = tested on: KMS-12-BM; experiment: cells; format: functional, cell-based; settings: Homo sapiens, 48 h
# [25] = tested on: MOLM-14; experiment: cells; format: functional, cell-based; settings: Homo sapiens, MOLM-14, 48 h
# [26] = cells; format: functional, cell-based; settings: Homo sapiens, NKYS, 48 h
# [27] = cells; format: ADME, cell-based; settings: Homo sapiens, AC10, 24 h
# [28] = tested on: HL-60; experiment: Antiproliferative activity against human HL60 cells at 4 uM after 36 hrs by PrestoBlue dye based assay relative to control; format: functional
# Sequence of Histone deacetylase 1 (Q13547 whole entry, the tested form may be a part): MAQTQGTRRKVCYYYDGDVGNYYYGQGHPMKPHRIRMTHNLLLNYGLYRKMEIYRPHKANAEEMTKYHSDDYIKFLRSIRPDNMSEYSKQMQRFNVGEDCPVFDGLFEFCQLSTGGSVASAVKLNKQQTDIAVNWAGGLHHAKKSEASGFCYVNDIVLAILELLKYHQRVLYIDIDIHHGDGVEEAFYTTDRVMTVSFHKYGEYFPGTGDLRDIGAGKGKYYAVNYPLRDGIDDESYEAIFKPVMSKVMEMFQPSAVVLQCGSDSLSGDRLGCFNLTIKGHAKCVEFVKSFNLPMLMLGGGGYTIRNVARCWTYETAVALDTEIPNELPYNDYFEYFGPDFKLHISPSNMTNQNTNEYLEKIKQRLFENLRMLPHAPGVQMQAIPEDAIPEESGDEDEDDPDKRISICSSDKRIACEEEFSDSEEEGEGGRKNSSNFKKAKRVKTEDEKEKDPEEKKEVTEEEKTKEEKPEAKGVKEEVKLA
# T2 sequence (O60674 whole entry): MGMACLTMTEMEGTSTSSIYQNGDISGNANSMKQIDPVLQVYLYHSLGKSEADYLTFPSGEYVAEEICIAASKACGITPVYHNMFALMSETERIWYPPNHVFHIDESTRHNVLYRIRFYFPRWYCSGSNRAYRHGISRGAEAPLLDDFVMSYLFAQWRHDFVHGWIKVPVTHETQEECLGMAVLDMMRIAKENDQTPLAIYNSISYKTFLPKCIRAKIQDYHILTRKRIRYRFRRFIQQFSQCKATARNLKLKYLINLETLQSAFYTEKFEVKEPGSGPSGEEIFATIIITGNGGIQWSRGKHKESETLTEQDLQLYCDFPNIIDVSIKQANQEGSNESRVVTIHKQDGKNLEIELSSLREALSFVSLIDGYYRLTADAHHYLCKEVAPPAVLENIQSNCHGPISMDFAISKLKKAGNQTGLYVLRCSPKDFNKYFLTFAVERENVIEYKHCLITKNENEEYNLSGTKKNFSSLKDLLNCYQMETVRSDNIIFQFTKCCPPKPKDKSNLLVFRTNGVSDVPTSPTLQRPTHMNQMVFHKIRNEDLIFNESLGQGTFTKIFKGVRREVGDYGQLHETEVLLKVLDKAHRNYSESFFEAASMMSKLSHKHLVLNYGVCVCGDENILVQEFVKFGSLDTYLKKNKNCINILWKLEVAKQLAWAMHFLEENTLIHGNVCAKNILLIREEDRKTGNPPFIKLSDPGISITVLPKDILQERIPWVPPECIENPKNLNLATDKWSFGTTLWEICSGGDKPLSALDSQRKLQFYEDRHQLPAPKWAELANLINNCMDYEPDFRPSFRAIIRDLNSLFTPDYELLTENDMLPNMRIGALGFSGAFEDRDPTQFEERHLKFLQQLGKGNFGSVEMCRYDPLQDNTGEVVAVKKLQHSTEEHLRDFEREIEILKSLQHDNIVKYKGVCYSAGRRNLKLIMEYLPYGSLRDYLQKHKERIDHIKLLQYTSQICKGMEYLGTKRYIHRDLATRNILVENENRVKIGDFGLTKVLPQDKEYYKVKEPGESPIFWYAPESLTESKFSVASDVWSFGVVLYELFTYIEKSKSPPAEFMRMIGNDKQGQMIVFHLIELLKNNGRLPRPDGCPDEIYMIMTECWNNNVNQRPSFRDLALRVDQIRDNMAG
# Sequence of Histone deacetylase 3/Nuclear receptor corepressor 2 (HDAC3/NCoR2) (O15379 whole entry, the tested form may be a part): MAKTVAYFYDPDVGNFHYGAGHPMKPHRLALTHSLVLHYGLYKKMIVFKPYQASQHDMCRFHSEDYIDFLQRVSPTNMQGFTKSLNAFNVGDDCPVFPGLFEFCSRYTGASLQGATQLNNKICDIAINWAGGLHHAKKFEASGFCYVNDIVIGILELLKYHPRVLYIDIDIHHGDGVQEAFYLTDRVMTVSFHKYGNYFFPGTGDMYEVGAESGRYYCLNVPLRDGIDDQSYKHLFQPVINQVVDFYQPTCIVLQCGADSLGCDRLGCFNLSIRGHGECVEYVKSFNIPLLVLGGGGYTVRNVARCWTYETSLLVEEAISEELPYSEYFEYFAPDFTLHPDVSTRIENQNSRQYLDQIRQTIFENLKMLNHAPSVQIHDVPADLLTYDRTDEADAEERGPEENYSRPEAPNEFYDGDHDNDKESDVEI
# Sequence of Histone deacetylase 3/Nuclear receptor corepressor 2 (HDAC3/NCoR2) (Q9Y618 whole entry, further chain, the tested form may be a part): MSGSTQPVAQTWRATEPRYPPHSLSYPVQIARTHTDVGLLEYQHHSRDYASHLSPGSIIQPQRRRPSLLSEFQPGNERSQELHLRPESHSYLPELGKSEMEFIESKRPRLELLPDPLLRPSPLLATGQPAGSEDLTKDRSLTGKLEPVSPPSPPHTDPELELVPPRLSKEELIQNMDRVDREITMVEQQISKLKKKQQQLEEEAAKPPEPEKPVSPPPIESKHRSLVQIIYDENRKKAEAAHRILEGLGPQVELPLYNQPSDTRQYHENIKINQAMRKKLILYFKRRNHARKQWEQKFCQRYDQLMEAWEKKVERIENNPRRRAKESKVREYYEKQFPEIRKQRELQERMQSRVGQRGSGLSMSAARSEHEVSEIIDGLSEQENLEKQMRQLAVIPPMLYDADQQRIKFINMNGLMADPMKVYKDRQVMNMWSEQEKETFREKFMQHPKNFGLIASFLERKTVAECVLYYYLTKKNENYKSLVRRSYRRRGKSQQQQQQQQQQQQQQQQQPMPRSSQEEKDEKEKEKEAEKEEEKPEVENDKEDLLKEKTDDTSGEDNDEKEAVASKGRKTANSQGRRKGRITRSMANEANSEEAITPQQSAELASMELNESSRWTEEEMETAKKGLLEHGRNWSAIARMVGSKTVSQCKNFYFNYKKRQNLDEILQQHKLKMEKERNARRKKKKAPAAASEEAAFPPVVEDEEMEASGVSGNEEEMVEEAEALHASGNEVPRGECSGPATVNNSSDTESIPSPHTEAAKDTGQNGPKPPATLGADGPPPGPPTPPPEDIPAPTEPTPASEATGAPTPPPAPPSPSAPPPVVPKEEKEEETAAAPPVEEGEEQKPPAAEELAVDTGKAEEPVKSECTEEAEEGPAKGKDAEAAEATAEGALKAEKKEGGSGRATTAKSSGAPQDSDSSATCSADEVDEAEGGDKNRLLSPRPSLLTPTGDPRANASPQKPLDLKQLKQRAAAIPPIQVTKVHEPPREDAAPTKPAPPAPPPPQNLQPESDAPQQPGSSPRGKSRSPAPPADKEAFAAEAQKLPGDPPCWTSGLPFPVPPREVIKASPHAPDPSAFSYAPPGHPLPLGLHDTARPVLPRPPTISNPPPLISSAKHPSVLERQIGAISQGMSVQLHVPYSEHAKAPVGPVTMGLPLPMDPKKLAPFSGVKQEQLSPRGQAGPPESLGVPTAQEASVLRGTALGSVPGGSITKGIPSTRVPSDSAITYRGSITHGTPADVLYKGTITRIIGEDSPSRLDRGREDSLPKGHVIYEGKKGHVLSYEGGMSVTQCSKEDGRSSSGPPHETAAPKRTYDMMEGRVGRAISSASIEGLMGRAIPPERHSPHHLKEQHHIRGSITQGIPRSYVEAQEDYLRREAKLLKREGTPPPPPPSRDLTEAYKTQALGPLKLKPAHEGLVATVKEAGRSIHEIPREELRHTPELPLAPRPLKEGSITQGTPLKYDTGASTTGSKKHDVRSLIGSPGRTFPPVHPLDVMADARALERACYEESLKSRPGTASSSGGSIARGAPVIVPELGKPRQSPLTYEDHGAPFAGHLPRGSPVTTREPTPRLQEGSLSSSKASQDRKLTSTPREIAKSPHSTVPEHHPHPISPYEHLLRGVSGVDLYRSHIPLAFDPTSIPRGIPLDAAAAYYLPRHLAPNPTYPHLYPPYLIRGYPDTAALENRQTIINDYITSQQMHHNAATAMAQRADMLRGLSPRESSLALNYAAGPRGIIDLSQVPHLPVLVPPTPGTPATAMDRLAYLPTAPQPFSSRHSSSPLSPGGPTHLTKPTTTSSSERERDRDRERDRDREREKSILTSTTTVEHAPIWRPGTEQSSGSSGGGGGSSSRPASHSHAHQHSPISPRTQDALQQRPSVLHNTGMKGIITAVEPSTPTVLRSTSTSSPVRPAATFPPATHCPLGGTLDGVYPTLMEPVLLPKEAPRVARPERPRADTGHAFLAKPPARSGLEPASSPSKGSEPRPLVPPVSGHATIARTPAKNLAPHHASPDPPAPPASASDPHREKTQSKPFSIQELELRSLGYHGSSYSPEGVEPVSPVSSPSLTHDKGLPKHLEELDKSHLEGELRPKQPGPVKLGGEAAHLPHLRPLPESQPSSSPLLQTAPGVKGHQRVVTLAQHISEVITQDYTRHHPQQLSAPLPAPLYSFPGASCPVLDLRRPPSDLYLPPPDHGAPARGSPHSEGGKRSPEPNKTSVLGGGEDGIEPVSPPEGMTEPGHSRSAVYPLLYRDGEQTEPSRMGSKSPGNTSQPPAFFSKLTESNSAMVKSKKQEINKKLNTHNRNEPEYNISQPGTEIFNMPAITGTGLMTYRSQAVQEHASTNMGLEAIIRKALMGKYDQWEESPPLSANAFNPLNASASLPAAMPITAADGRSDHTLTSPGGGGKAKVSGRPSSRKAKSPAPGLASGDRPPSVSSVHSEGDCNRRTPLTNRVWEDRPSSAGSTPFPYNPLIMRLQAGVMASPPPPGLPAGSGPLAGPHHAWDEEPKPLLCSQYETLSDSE
# Sequence of Histone deacetylase 2 (Q92769 whole entry, the tested form may be a part): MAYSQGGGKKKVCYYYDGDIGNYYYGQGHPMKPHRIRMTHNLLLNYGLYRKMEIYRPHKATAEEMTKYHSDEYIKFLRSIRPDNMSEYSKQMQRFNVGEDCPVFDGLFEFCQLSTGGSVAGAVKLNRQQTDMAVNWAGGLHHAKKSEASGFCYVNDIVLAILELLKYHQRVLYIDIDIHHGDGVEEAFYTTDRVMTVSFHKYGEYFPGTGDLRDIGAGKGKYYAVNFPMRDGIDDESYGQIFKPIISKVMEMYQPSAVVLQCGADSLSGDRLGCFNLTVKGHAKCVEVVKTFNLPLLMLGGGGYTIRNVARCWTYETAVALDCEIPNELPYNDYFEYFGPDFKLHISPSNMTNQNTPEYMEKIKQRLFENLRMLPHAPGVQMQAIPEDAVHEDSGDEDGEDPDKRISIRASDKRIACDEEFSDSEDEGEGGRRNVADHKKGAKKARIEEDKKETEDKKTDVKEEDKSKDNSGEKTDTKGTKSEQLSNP
Structure (SMILES),IC50 [3],IC50 [4],IC50 [5],Kd [16],IC50 [17],IC50 [18],IC50 [19],IC50 [20],further results
CC(CCCCCC(=O)NO)n1cc(-c2ncnc3[nH]ccc23)cn1 (stereo not drawn),6 nM,1 nM,65 nM,–,–,–,–,–,IC50 [1]: 310 nM; IC50 [2]: 8500 nM; IC50 [6]: 11 nM; IC50 [7]: 436 nM; IC50 [8]: 144 nM; IC50 [9]: 47 nM; IC50 [10]: 24 nM; inhibition [11]: 8%; IC50 [12]: 7400 nM; IC50 [13]: 31 nM; inhibition [14]: 40%; inhibition [15]: 33%
O=C(CCCn1cc(-c2ncnc3[nH]ccc23)cn1)NO,–,604 nM,3560 nM,5000 nM,> 100000 nM,> 100000 nM,> 100000 nM,> 100000 nM,–
O=C(CCCCCCC(=O)Nc1ccc(CCCn2cc(-c3ncnc4[nH]ccc34)cn2)cc1)NO,265 nM,0.9 nM,865 nM,2000 nM,70000 nM,> 50000 nM,23000 nM,> 50000 nM,–
CN1CCc2c(c3ccccc3n2Cc2ccc(C(=O)NO)cc2)C1 [TUBASTATIN A],–,–,–,–,10400 nM,3700 nM,2000 nM,8600 nM,IC50 [21]: > 4000 nM; IC50 [22]: > 4000 nM; IC50 [23]: > 4000 nM
O=C(CCCCCn1cc(-c2ncnc3[nH]ccc23)cn1)NO,138 nM,2.9 nM,–,–,–,8160 nM,8990 nM,18800 nM,–
O=C(CCCCCCCn1cc(-c2ncnc3[nH]ccc23)cn1)NO,36 nM,1.8 nM,481 nM,2000 nM,12900 nM,12400 nM,11800 nM,12900 nM,–
O=C(CCCCCCCCCCn1cc(-c2ncnc3[nH]ccc23)cn1)NO,3540 nM,88 nM,43 nM,< 1000 nM,12900 nM,13300 nM,41100 nM,54300 nM,–
O=C(CCCCCCC(=O)Nc1ccc(NCCCn2cc(-c3ncnc4[nH]ccc34)cn2)cc1)NO,110 nM,0.14 nM,265 nM,1000 nM,25500 nM,15200 nM,19400 nM,23900 nM,IC50 [21]: > 10000 nM; IC50 [22]: > 4000 nM; IC50 [23]: 4000 nM
O=C(CCCCCCC(=O)Nc1ccccc1)NO [VORINOSTAT],–,–,–,–,–,–,1850 nM,–,–
O=C(CCCCn1cc(-c2ncnc3[nH]ccc23)cn1)NO,854 nM,6 nM,–,–,17300 nM,12800 nM,46200 nM,> 100000 nM,–
O=C(CCCCCCC(=O)Nc1ccc(NC(=O)CCCn2cc(-c3ncnc4[nH]ccc34)cn2)cc1)NO,–,550 nM,1200 nM,2000 nM,> 100000 nM,> 100000 nM,> 100000 nM,> 100000 nM,–
C1=N/C2=N/c3ccc(OCCN4CCCC4)c(c3)COC/C=C/COCc3cccc(c3)C(=C1)N2 [PACRITINIB],–,–,–,–,–,–,–,–,IC50 [24]: 750 nM; IC50 [25]: 79 nM; IC50 [26]: 1600 nM; IC50 [27]: 2020 nM
O=C(CCCCCCOc1ccc2cc1COC/C=C/COCc1cccc(c1)-c1ccnc(n1)N2)NO,–,–,–,–,–,–,–,–,IC50 [21]: 4000 nM; IC50 [22]: 940 nM; IC50 [23]: 1190 nM; Activity [28]: 47%; IC50 [24]: 2110 nM; IC50 [27]: 2070 nM
